# Assay outcomes as filed in PubChem.
# The list is not random: actives were taken first. Their share in the collection is about 0.91%.
# Lipid droplet = hepatic lipid droplet formation modulation; AML12 mouse hepatocytes, oleate lipid droplets, BODIPY imaging; inhibition, % at 6.5 µM; 0.4% of 240,000 active;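 active = lipid droplet intensity inhibited by at least 50%, with more than 500 cells counted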
#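 Material: mouse AML12 hepatocyte cell line, fixed after treatment; Timing: compound with oleate, overnight; Technique: high-content imaging of BODIPY-stained droplets and DAPI nuclei; Probe or stimulus: oleate, 100 µM final; Dosing: compound at 6.5 µM only.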
# TNF necrop inh = blocks TNF-alpha induced death of Jurkat FADD-/- cells; Jurkat FADD-/- TNF necroptosis rescue, ATP luminescence, 24 h; 0 = TNF only, 100 = no-TNF cells; activation (protection from cell death), % at 10 µM; 0.068% of 220,000 active; AID 463075;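 active = activation, meaning protection from cell death, of at least 50% relative to plate controls; inactive = activation below 50%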;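 note: necroptosis triggered by 40 ng/mL TNF-alpha added together with compound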
# Arbovirus inh = antivirals against arbovirus infection; arbovirus infection cell-based antiviral screen; inhibition, % at 10 µM; 0.37% of 200,000 active; AID 1251; in the data active = inhibition above about 30%
# L929 necroptosis = L929 zVAD cell death inhibition; L929 zVAD necroptosis rescue, ATP luminescence, 24 h; with zVAD 60 µM; viability rescue, % at 10 µM; 0.38% of 220,000 active;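 active = activation, scaled between plate controls, above about 75%, limit read from the data; inactive = activation under that limit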;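 note: 0% = zVAD with DMSO and 100% = DMSO alone without zVAD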
# Pf gametocyte = inhibitors of late stage P. falciparum gametocyte viability; inhibition, % at 10.9 µM; P. falciparum stage V gametocytes, ATP luminescence, 24 h; 0.065% of 150,000 active;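 active = inhibition above the mean plus 3 SD of compounds within the control limits, set per campaign, cut at about 38% in these data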;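 note: 0% = DMSO wells and 100% = medium only without gametocytes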
# * hit, by the source's call; . = not tested or not shown.
SMILES,Lipid droplet,TNF necrop inh,Arbovirus inh,L929 necroptosis,Pf gametocyte
CC(=O)Nc1c(C)ccc(S(N)(=O)=O)c1C,11,0,-8,6,14
CCOC1=C/C(=C/c2c(N)n3nc(-c4ccccc4)sc3nc2=O)C=CC1=O,-3,0,33*,5,-26
Cc1ccc(-n2ncc3c2CC(C)(C)CC3NC(=O)CCc2c(C)noc2C)cc1 (configuration not stated),-6,.,.,.,.
Cc1ccc(C(=O)Nn2cnnc2)cc1,-1,.,.,.,.
COc1ccc(NC(=O)CN2CCN(CC(=O)Nc3ccccc3OC)CC2)c(OC)c1,4,.,.,.,.
COc1ccccc1CC(=O)Nc1ccon1,0,.,.,.,.
COCCn1c(-c2ccccc2Cl)nc2c(c(=O)c3ccccc3n2C)c1=O,-11,-6,31*,0,2
Cc1nn(-c2cc(C(F)(F)F)ccc2Cl)c2nc(C(F)(F)F)[nH]c(=O)c12,16,0,42*,0,12
Cc1ccc(-c2cc(C(=O)N/N=C/c3cccnc3)n[nH]2)o1,7,0,0,2,.
Cc1nn(-c2ccccc2)c2nc(-c3ccncc3)cc(C(=O)NCc3ccco3)c12,.,-3,-14,1,56*
C[n+]1cccc(C(=O)Nc2ccccc2)c1,18,.,.,.,.
Cc1ccc(CNC(=O)C2CCN(S(=O)(=O)N3CCCCC3)CC2)cc1,7,2,15,-1,40*
O=S(=O)(Nc1ccc(-c2nnc(SCc3ccc(Cl)cc3)o2)cc1)c1ccccc1,1,2,31*,1,12
O=C(Nc1ccc(F)cc1F)Nc1ccc(F)cc1F,-19,14,9,1,-3
Cc1nn(-c2ccccn2)c2nc(-c3cccs3)cc(C(=O)NCc3ccco3)c12,29,-7,-22,0,.
COc1ccc(C(=O)NCC(C)(C)SCc2c(C)cc(C)cc2C)cc1,.,-5,46*,0,.
Cc1ccc(OCc2cc(C(=O)N(C)CCc3ccccn3)no2)cn1,0,.,.,.,.
Cc1ccc(C(=O)CSc2nnc(-c3snnc3C)n2C2CC2)cc1,13,0,.,0,-11
CCN(CC)C(=O)CSC1=N/C(=C/c2ccco2)C(=O)N1c1ccc(OC)c(Cl)c1,-16,3,37*,0,20
Cc1ccc(C(=O)NC(C#N)=C(Cl)Cl)cc1,-22,74*,-37,62,11
CCOC(=O)C(C#N)C(c1cccnc1)c1c(C)[nH][nH]c1=O (configuration not stated),5,-1,4,0,40*
COc1ccc(C2=NS(=O)(=O)N(C)C(C(=O)N3CCOCC3)=C2)cc1OC,-5,.,.,.,.
O=C1NC(=Nc2ccccc2)SC1Cc1cccc(Cl)c1Cl (configuration not stated),3,79*,17,1,.
CCOC(=O)CC(=O)CSc1nc2c(sc(=S)n2-c2ccc(OCC)cc2)c(=O)[nH]1,-3,0,60*,.,-8
O=C1NC(Cc2c[nH]c3ccccc23)C(=O)N1CCOc1ccc(F)cc1 (configuration not stated),.,65*,-1,7,-21
SMILES,Lipid droplet,TNF necrop inh,Arbovirus inh,L929 necroptosis,Pf gametocyte
CC(NC(=O)c1cc(Br)ccc1Cl)c1ccccc1 (configuration not stated),-8,80*,.,1,-2
CCC(C)Sc1nc2c(c(=O)[nH]1)C(c1cccs1)C1=C(CCCC1=O)N2 (configuration not stated),-3,0,33*,0,.
Cc1csc(N/N=C/c2ccc(O)c([N+](=O)[O-])c2)n1,0,12,1,0,-15
O=C(O)/C(=C\c1ccc(-c2ccc(F)cc2)o1)c1ccccc1,11,1,44*,2,11
N#CC1=C(SCC(=O)Nc2ccccc2)NC(=O)CC1c1ccc(O)cc1 (configuration not stated),.,1,42*,2,.
O=C(Nc1ccn(CC(=O)N2CCN(c3ccccn3)CC2)c(=O)n1)OCc1ccccc1,.,.,.,.,13
O=C(CCCCCNC(=O)N1CCn2c1nc1ccccc12)N[C@H](Cc1ccccc1)C(=O)O,8,.,.,.,.
C=CCC[C@H](Cc1ccc(F)cc1)C(=O)OC[C@@H](NC(=O)[C@H](CC=C)CC(=O)NCCO)c1ccccc1,.,.,.,.,14
CN1C(=O)c2ccccc2Sc2ccc(C(=O)O)cc21,12,.,.,.,.
CCn1cnc2c1c(=O)n(CC(=O)NCC(C)C)c(=O)n2Cc1ccccc1,-1,.,.,.,.
CC(C(=O)Nc1ccccc1)N(C)Cc1cccs1 (configuration not stated),-4,.,.,.,.
Cc1nn(-c2ccccc2)c(Cl)c1/C=N/Nc1ccc(Cl)c(C(=O)O)c1,7,1,89*,0,.
FC(F)(F)c1ccc(Oc2ccc3ccccc3c2Br)nc1,-46,1,35*,0,7
CCOc1cnn(-c2cc(Oc3ccc(C)cc3)ncn2)c(=O)c1Cl,6,0,1,0,.
O=C(O)c1ccc(N=c2oc3cc(O)ccc3cc2C(=O)NCc2ccccc2)cc1,-2,1,5,36,42*
CSc1ncccc1C(=O)NC1CCCc2c1cnn2-c1ccc(C)c(C)c1 (configuration not stated),-1,.,.,.,.
Clc1ccc(-c2csc(NNC3=NCCCCC3)n2)cc1,.,-9,-8,0,7
Cc1nn(-c2ccccc2)c(N2CCCC2)c1C=O,6,2,6,6,40*
COc1c(Cl)cc(C(=O)Nc2ccccc2C(=O)O)cc1Cl,.,-3,62*,0,.
COc1ccc(NC(=O)CCC2COc3ccccc3O2)c(OC)c1 (configuration not stated),13,-1,11,0,-25
CCCc1nn2c(N)c(/C=C3\C=Nc4ccccc43)c(=O)nc2s1,-2,6,71*,0,-37
Cc1cccc2[nH]c(CN(C)Cc3nc(CC4CC4)no3)nc12,-22,1,12,3,.
CCOc1ccc(NC(=O)CN(C)C(=O)c2cccnc2SC)cc1OCC,-11,.,.,.,.
COc1ccc(/C=C2\SC(=S)N(CC(=O)OCC(=O)Nc3cc(Cl)cc(Cl)c3)C2=O)cc1,10,3,.,0,5
COC1=C/C(=C/c2c(N)n3nc(-c4ccc(C)cc4)sc3nc2=O)C=CC1=O,20,0,32*,56,6
